According to ChEMBL document CHEMBL5724801, “EUbOPEN Chemogenomics Library - Multiplex” (2024):
Several values for one entry are separate records, joined by “and”; a condition that tells them apart may be missing. Equal values may be shown once.

Legend:
HEK-293T = experiment: Multiplex assay against HEK293T; format: toxicity, cell-based; conditions: human
Method in brief: (§1)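 Four dyes were applied at seeding to live cells: Hoechst33342, BioTracker Green Microtubule Cytoskeleton Dye, MitoTracker Red and Annexin V Alexa Fluor 680. Imaging after compound addition used a CQ1 microscope at 37°C and 5% CO2. CellPathfinder machine-learning gating then sorted cells into Hoechst high-intensity objects or normal cells, normal cells into healthy, pyknosed or fragmented nuclei, and pyknosed cells into mitotic or apoptotic, with tubulin, mitochondrial-mass and membrane-permeability phenotypes given as per cents of healthy-nucleus cells.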

U2OS = experiment: Multiplex assay against U2OS; format: toxicity, cell-based; conditions: human; method in brief: as §1
[1] = 24 h, 10 µM, compound concentration 10 uM
[2] = 48 h, 1 µM, compound concentration 1 uM
[3] = 48 h, 10 µM, compound concentration 10 uM
[4] = 12 h, 1 µM, compound concentration 1 uM
[5] = 12 h, 10 µM, compound concentration 10 uM
[6] = 24 h, 1 µM, compound concentration 1 uM

## COCCCN1CCC(NC(=O)c2cc(Cl)c(N)c3c2OCC3)CC1 [PRUCALOPRIDE]
HEK-293T; [1]
  Population Apoptotic (%): 28% and 50%
  Population Fragmented Nuclei (%): 8% and 13%
  Population Healthy Nuclei (%): 77% and 73%
  Population Hoechst High Intensity Objects (%): 4% and 9%
  Population Membrane Permeable-Phenotype (%): 0%
  Population Mitochondria Different-Phenotype (%): 48% and 51%
  Population Mitotic Cells (%): 71% and 50%
  Population Normal (%): 95% and 90%
  Population Pyknosed Nuclei (%): 13% and 12%
  Population Tubulin-Different-Phenotype (%): 32% and 25%
  Total Cell Count: 531 and 341
HEK-293T; [2]
  Population Apoptotic (%): 24% and 21%
  Population Fragmented Nuclei (%): 15% and 11%
  Population Healthy Nuclei (%): 76% and 81%
  Population Hoechst High Intensity Objects (%): 2% and 1%
  Population Membrane Permeable-Phenotype (%): 1% and 0%
  Population Mitochondria Different-Phenotype (%): 16% and 15%
  Population Mitotic Cells (%): 75% and 78%
  Population Normal (%): 97% and 98%
  Population Pyknosed Nuclei (%): 7% and 6%
  Population Tubulin-Different-Phenotype (%): 11% and 9%
  Total Cell Count: 1001 and 832
HEK-293T; [3]
  Population Apoptotic (%): 20% and 35%
  Population Fragmented Nuclei (%): 16%
  Population Healthy Nuclei (%): 77% and 75%
  Population Hoechst High Intensity Objects (%): 1% and 3%
  Population Membrane Permeable-Phenotype (%): 1% and 0%
  Population Mitochondria Different-Phenotype (%): 32% and 31%
  Population Mitotic Cells (%): 79% and 64%
  Population Normal (%): 98% and 96%
  Population Pyknosed Nuclei (%): 6% and 7%
  Population Tubulin-Different-Phenotype (%): 16% and 15%
  Total Cell Count: 772 and 528
U2OS; [4]
  Population Apoptotic (%): 84% and 87%
  Population Fragmented Nuclei (%): 30% and 21%
  Population Healthy Nuclei (%): 63% and 71%
  Population Hoechst High Intensity Objects (%): 1% and 0%
  Population Membrane Permeable-Phenotype (%): 7% and 12%
  Population Mitochondria Different-Phenotype (%): 3% and 7%
  Population Mitotic Cells (%): 15% and 12%
  Population Normal (%): 98% and 99%
  Population Pyknosed Nuclei (%): 6% and 7%
  Population Tubulin-Different-Phenotype (%): 4% and 8%
  Total Cell Count: 207 and 110
U2OS; [5]
  Population Apoptotic (%): 68% and 47%
  Population Fragmented Nuclei (%): 22% and 13%
  Population Healthy Nuclei (%): 63% and 73%
  Population Hoechst High Intensity Objects (%): 3% and 2%
  Population Membrane Permeable-Phenotype (%): 4% and 1%
  Population Mitochondria Different-Phenotype (%): 0% and 1%
  Population Mitotic Cells (%): 31% and 52%
  Population Normal (%): 96% and 97%
  Population Pyknosed Nuclei (%): 13% and 12%
  Population Tubulin-Different-Phenotype (%): 2% and 1%
  Total Cell Count: 238 and 140
U2OS; [6]
  Population Apoptotic (%): 80%
  Population Fragmented Nuclei (%): 26% and 23%
  Population Healthy Nuclei (%): 65% and 69%
  Population Hoechst High Intensity Objects (%): 2% and 1%
  Population Membrane Permeable-Phenotype (%): 5% and 8%
  Population Mitochondria Different-Phenotype (%): 3% and 4%
  Population Mitotic Cells (%): 20%
  Population Normal (%): 97% and 98%
  Population Pyknosed Nuclei (%): 8% and 7%
  Population Tubulin-Different-Phenotype (%): 5% and 7%
  Total Cell Count: 247 and 132
U2OS; [1]
  Population Apoptotic (%): 87% and 77%
  Population Fragmented Nuclei (%): 23% and 12%
  Population Healthy Nuclei (%): 64% and 76%
  Population Hoechst High Intensity Objects (%): 4% and 1%
  Population Membrane Permeable-Phenotype (%): 5% and 3%
  Population Mitochondria Different-Phenotype (%): 2%
  Population Mitotic Cells (%): 12% and 22%
  Population Normal (%): 95% and 98%
  Population Pyknosed Nuclei (%): 12% and 11%
  Population Tubulin-Different-Phenotype (%): 4% and 3%
  Total Cell Count: 280 and 161
U2OS; [2]
  Population Apoptotic (%): 85% and 86%
  Population Fragmented Nuclei (%): 20%
  Population Healthy Nuclei (%): 73% and 67%
  Population Hoechst High Intensity Objects (%): 3% and 2%
  Population Membrane Permeable-Phenotype (%): 3% and 11%
  Population Mitochondria Different-Phenotype (%): 1% and 6%
  Population Mitotic Cells (%): 14% and 13%
  Population Normal (%): 96% and 97%
  Population Pyknosed Nuclei (%): 6% and 11%
  Population Tubulin-Different-Phenotype (%): 3% and 9%
  Total Cell Count: 352 and 199
U2OS; [3]
  Population Apoptotic (%): 88% and 90%
  Population Fragmented Nuclei (%): 17% and 11%
  Population Healthy Nuclei (%): 69% and 79%
  Population Hoechst High Intensity Objects (%): 1%
  Population Membrane Permeable-Phenotype (%): 5% and 3%
  Population Mitochondria Different-Phenotype (%): 2% and 3%
  Population Mitotic Cells (%): 11% and 9%
  Population Normal (%): 98%
  Population Pyknosed Nuclei (%): 12% and 9%
  Population Tubulin-Different-Phenotype (%): 2% and 1%
  Total Cell Count: 347 and 245
